Common to all, as to format: functional
Experiment [1] has as its system Plasmodium falciparum. In words: Antimalarial activity against chloroquine-resistant Plasmodium falciparum W2 infected type A+ human erythrocytes by [3H]hypoxanthine uptake. To be noted: read-out: ED50 (the source's name). In a few lines: (§1)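 P. falciparum (chloroquine-sensitive D-6, chloroquine-resistant W-2) in type A+ human erythrocytes, 6% hematocrit, RPMI-1640 with 32 mM NaHCO3, 25 mM HEPES, 10% heat-inactivated A+ human plasma; 5% O2/5% CO2/90% N2, 37°. Test compounds in duplicate at 125,000–3 ng/ml; quinine control 250–0.3 ng/ml. ED50 = 50% inhibition of parasite [3H]hypoxanthine incorporation vs zero-drug controls, by non-linear regression.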

Experiment [2] has as its system Plasmodium falciparum. In words: Antimalarial activity against chloroquine-sensitive Plasmodium falciparum D6 infected type A+ human erythrocytes by [3H]hypoxanthine uptake. As to conditions: read-out: ED50 (the source's name). The essentials:
as §1

A short description of experiment [3]: Cytotoxicity against human multidrug-sensitive KB3 cells. To be noted: read-out: ED50 (the source's name).
Experiment [4] is described as follows: Cytotoxicity against human multidrug-resistant KBV1 cells. As to conditions: KB-V1, read-out: ED50 (the source's name).
A further experiment relates to P388. In words: Cytotoxicity against mouse P388 cells. As to conditions: read-out: ED50 (the source's name).

This passage reports EC50 results from ChEMBL document CHEMBL1147330, “Cytotoxic and antimalarial bisbenzylisoquinoline alkaloids from Cyclea barbata” (1993).

SMILES strings stand for the structures. In brackets after ≈: the same amount, converted by molar mass.

Turning to `COc1ccc2cc1Oc1ccc(cc1)C[C@@H]1c3cc(c(OC)cc3CCN1C)Oc1c(O)c(OC)cc3c1[C@@H](C2)N(C)CC3`, the EC50 in the experiment with Plasmodium falciparum [1] amounted to 0.164 µg/mL (≈ 0.269 µM); in the experiment on Plasmodium falciparum [2], 0.0527 µg/mL (≈ 0.0866 µM); in experiment [3] it was 9.8 µg/mL (≈ 16.1 µM); in experiment [4] it was 11 µg/mL (≈ 18.1 µM); with P388 it was 0.25 µg/mL (≈ 0.411 µM).
Turning to `COc1ccc2cc1Oc1ccc(cc1)C[C@H]1c3c(cc(OC)c(O)c3Oc3cc4c(cc3OC)CCN(C)[C@H]4C2)CCN1C`, the EC50 worked out at 0.0406 µg/mL (≈ 0.0667 µM) in the experiment with Plasmodium falciparum [1]; 0.029 µg/mL (≈ 0.0476 µM) in the experiment with Plasmodium falciparum [2]; 2.2 µg/mL (≈ 3.61 µM) in experiment [3]; 4.4 µg/mL (≈ 7.23 µM) in experiment [4]; 0.57 µg/mL (≈ 0.936 µM) in the experiment on P388.
For `C=C[C@H]1CN2CC[C@H]1C[C@H]2[C@H](O)c1ccnc2ccc(OC)cc12` [QUININE], the EC50 was 0.0308 µg/mL (≈ 0.0949 µM) in the experiment on Plasmodium falciparum [1]; 0.0076 µg/mL (≈ 0.0234 µM) in the experiment on Plasmodium falciparum [2]; > 20 µg/mL in experiment [3]; > 20 µg/mL in experiment [4]; > 5 µg/mL in the experiment with P388.
For the compound `COc1ccc2cc1Oc1ccc(cc1)C[C@H]1c3cc(c(OC)cc3CCN1C)Oc1c(O)c(OC)cc3c1[C@@H](C2)N(C)CC3`, the EC50 was determined as 0.078 µg/mL (≈ 0.128 µM) with Plasmodium falciparum [1]; 0.0651 µg/mL (≈ 0.107 µM) with Plasmodium falciparum [2]; 3.4 µg/mL (≈ 5.59 µM) in experiment [3]; 11 µg/mL (≈ 18.1 µM) in experiment [4]; 0.36 µg/mL (≈ 0.591 µM) in the experiment with P388.
On the same counts, the results for `COc1ccc2cc1Oc1ccc(cc1)C[C@H]1c3cc(c(OC)cc3CCN1C)Oc1c(OC)c(OC)cc3c1[C@H](C2)N(C)CC3` [FANCHININ] are 0.16 µg/mL (≈ 0.257 µM), 0.179 µg/mL (≈ 0.287 µM), 2.1 µg/mL (≈ 3.37 µM), 3.7 µg/mL (≈ 5.94 µM) and 0.4 µg/mL (≈ 0.642 µM).
Turning to `COc1ccc2cc1Oc1ccc(cc1)C[C@H]1c3c(cc(OC)c(O)c3Oc3cc4c(cc3OC)CCN(C)[C@@H]4C2)CCN1C` [HOMOAROMOLINE], the EC50 came to 0.451 µg/mL (≈ 0.741 µM) in the experiment with Plasmodium falciparum [1]; 0.232 µg/mL (≈ 0.381 µM) with Plasmodium falciparum [2]; 3.6 µg/mL (≈ 5.91 µM) in experiment [3]; 15 µg/mL (≈ 24.6 µM) in experiment [4]; 0.31 µg/mL (≈ 0.509 µM) with P388.
